Most compounds without a hit are left out; they make up all but 2.6% or so of the library.
FGF22 binding: FGF22 (human) thermal shift binding; Q9HCT0; recombinant FGF22 thermal shift, SYPRO orange fluorescence; percent of sucrose octasulfate shift, DMSO zero; activity (Tm shift, normalised), % at 9.99 µM; actives 1.5% (n = 340,000); AID 651658;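 active means mean Tm shift, scaled 0 neutral to 100 positive control, at about 1.3% or above, every replicate too, limit read from the data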
Target sequence (Q9HCT0 whole entry, looked up): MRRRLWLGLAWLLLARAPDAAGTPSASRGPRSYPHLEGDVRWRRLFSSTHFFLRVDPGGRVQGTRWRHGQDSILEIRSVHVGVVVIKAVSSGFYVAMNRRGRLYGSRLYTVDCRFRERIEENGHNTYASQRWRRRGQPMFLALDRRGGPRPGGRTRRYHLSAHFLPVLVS
UCH37 inh: inhibitors of human deubiquitinating enzyme UCH37; purified proteasome/UCH37, Ub-AMC cleavage fluorescence; inhibition, % (test concentration not listed); Q9Y5K5; actives 0.33% (n = 330,000);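 active means mean inhibition over replicate wells above about 20%, limit read from the data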;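 further: 0% = compound-free wells with enzyme and 100% = wells lacking proteasome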
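Signal – fluorescence, ex 355 nm, em 460 nm · System – Proteasome-bound UCH37 · Input – 0.15 nM proteasome as dispensed · Timing – 30 min preincubation with enzyme, 25 min cleavage at room temperature · Read-out basis – percent inhibition of cleavage signal versus uninhibited and no-proteasome wells · Medium – Tris-HCl pH 7.4 with ATP-MgCl2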
NSD2 inh: NSD2 (human) methyltransferase inhibition | NSD2 peptide methylation, AlphaScreen, 120 min | inhibition, % at 12.5 µM | actives 0.54% (n = 310,000); in the data active means inhibition above about 50%
SIRT5 inh: inhibitors of human sirtuin-5 desuccinylase; Q9NXA8; Purified SirT5, succinyl-peptide AMC, trypsin-coupled fluorescence; inhibition, % at 15 µM; actives 1.1% (n = 330,000); in the data active means inhibition above about 15%
Casp6 inh: blocks human caspase-6 cleavage activity | purified caspase-6, Z-VEID-R110 cleavage fluorescence | actives 0.53% (n = 350,000) | P55212 | inhibition, % at 12.5 µM | AID 686996;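 active means mean inhibition across replicates at least about 35%, with every replicate also reaching that limit, limit read from the data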;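 further: 0% = median of neutral control wells and 100% = no fluorescence left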
Target sequence (P55212 24-179 limits assumed): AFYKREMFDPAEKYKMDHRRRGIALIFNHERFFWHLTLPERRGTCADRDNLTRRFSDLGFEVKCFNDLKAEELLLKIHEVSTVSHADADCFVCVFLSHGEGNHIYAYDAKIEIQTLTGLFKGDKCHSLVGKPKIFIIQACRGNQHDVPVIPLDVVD
Target sequence (P55212 194-293 limits assumed): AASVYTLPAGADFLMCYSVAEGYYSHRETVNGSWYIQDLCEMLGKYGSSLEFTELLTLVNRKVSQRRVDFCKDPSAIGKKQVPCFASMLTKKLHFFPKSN
UCH37 confirm: confirmation of human UCH37 deubiquitinating enzyme inhibitors. shares compounds with UCH37 inh. AID 624100. Proteasome-bound UCH37, Ub-AMC cleavage fluorescence. actives 27% (n = 480). inhibition, % at 20 µM;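 active means average inhibition over replicates above about 50%, so the earlier screening hit is confirmed, limit read from the data; inactive means the rest, counted as false positives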;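 further: based on cleavage rate fitted by regression over a 30 min kinetic read; 0% = proteasome plus Ub-AMC and 100% = Ub-AMC without proteasome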
* hit, by the source's call; · = no result given.

SMILES	FGF22 binding	UCH37 inh	NSD2 inh	SIRT5 inh	Casp6 inh	UCH37 confirm
Cc1ccc(S(=O)(=O)Nc2ccc3c(c2)C(=O)N([C@@H](C)CO)C[C@H](C)[C@H](CN(C)S(=O)(=O)c2cccs2)O3)cc1	-1	·	·	6	0	·
O=C(Nc1ccc(N2CCN(C(=O)c3ccccc3)CC2)cc1)c1cccnc1	0	5	2	2	-3	·
CCN1C(=O)/C(=C\c2ccc(-c3cccc(C(=O)OC)c3)o2)SC1=Nc1ccc(C(=O)O)cc1	0	·	-3	-1	-3	·
O=C(O)c1cccc(NC2=C(N3CCOCC3)C(=O)c3ccccc3C2=O)c1	0	28*	29	-3	11	14
Cc1ccccc1-n1c(=O)cc(N2CCc3ccccc3C2)[nH]c1=O	0	27*	3	-3	16	32
C/C(C=Nn1c(-c2ccccc2)n[nH]c1=S)=C\c1ccco1	·	3	·	·	·	·
C[C@H]1CN([C@@H](C)CO)C(=O)c2cc(-c3ccncc3)cnc2O[C@@H]1CN(C)C(=O)C1CCOCC1	0	·	·	-3	-2	·
CC1CCCC(NC(=O)COC(=O)c2ccc([N+](=O)[O-])s2)C1C (stereo not given)	0	78*	34	-3	57*	85*
Cc1ccccc1-c1ccc([C@H]2[C@H]3CN(CC4CCOCC4)CCCCN3[C@H]2CO)cc1	0	·	·	-4	-1	·
COc1ccc(N(N=C2Sc3ccccc3C2=O)C(C)=O)cc1	·	78*	·	·	·	29
O=C(c1cccnc1)N1C[C@@H]2[C@H](c3ccccc31)[C@H](CO)N2C(=O)Nc1ccccc1F	0	·	·	2	0	·
CCN(C[C@@H]1N[C@@H](CO)[C@H]1c1ccc(-c2cccc(C#N)c2)cc1)C(C)=O	0	·	·	0	0	·
O=C(/C=C/NNC(=O)c1ccccc1)c1ccc(Br)cc1	·	2	-1	·	·	·
COc1ccc(-c2cn(CCCOCc3ccccc3)nn2)cc1	0	-1	·	0	-3	·
O=C(O)CC/C(=C\c1ccc(N2CCOCC2)c([N+](=O)[O-])c1)c1nc2ccccc2s1	0	26*	4	9	-7	20
C[C@@H]1CN([C@@H](C)CO)C(=O)c2cc(NC(=O)Nc3ccc(F)cc3)ccc2O[C@@H](C)CCCCO[C@H]1CN(C)C(=O)c1ccccc1	1	·	·	2	1	·
CCCC1=C(C(=O)OCC)C(c2ccc(OC)c(C)c2OC)C(C#N)=C(N)O1 (stereo not given)	·	31*	30	·	·	-39
CCCNC(=O)C[C@H]1C[C@H]2c3cc(NS(=O)(=O)c4cccc(OC)c4)ccc3O[C@H]2[C@@H](CO)O1	0	·	·	-3	1	·
COc1ccc(OC)c(C2/C(=C(/O)c3cnn(-c4ccccc4)c3C)C(=O)C(=O)N2CCN(C)C)c1 (stereo not given)	0	35*	0	1	-3	14
Cc1[nH][nH]c(=O)c1C(c1ccc(-c2ccc(Cl)c(Cl)c2)o1)c1c(C)[nH][nH]c1=O	·	42*	·	·	·	27
O=C1CNC(=O)/C1=C\c1ccc(O)cc1	0	4	0	2	9	·
Cc1ccc(NC2=C(NCCO)C(=O)c3ccccc3C2=O)cc1	·	26*	65*	·	·	2
O=C(NN=Cc1ccc([N+](=O)[O-])cc1)c1[nH]ncc1Br	·	2	·	·	·	·
COc1ccc(C)cc1S(=O)(=O)NCCC1=CCCCC1	0	58*	0	0	-2	8
Cc1ccc(/C=C/c2ccc(N(C)C)cc2)[n+](C)c1	0	27*	6	10	-5	30
Cc1[nH]n(-c2ccccc2)c(=O)c1C(C[N+](=O)[O-])c1ccccc1Cl (stereo not given)	·	30*	8	·	·	1
COc1ccc(/C=N/NC(=S)Nc2cccc(C(=O)O)c2)cc1OC	0	·	-1	2	3	·
CN1CCN(c2ccc(NC(=O)c3ccc(Br)o3)cc2)CC1	0	6	4	2	-18	·
Cc1ccccc1NS(=O)(=O)c1cc(C(=O)NCCC2=CCCCC2)ccc1Cl	·	55*	-8	·	·	47
CO[C@@H]1CN(C)C(=O)c2ccc(NS(=O)(=O)c3cn(C)cn3)cc2OC[C@@H](C)N(CC2CC2)C[C@H]1C	0	·	·	2	-4	·

Screens deposited in PubChem by several laboratories.
